Data on six compounds can be found in ChEMBL document CHEMBL1150392, “Synthesis and activity on rat aorta rings and rat pancreatic beta-cells of ring-opened analogues of benzopyran-type potassium channel activators” (Bioorg Med Chem, 2008).

A value given as a limit tells only on which side of the number the result lay.

The species entered for assay [1] is Rattus norvegicus. Nature of the assay: Activation of ATP-sensitive potassium channel in Wistar rat pancreatic beta islets assessed as glucose-induced residual insulin secretion at 50 uM relative to control.
The species entered for assay [2] is Rattus norvegicus. The assay is described as follows: Activation of ATP-sensitive potassium channel in potassium-depolarized Wistar rat aortic rings assessed as myorelaxant activity against KCl-induced contraction. It counts as tissue-based. To be noted: Aorta. In a few lines: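 Aorta rings were taken from fed Wistar rats (180–220 g) and contracted with KCl 30 mM. Dose–response curves were run against the plateau phase.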

The species named for assay [3] is Rattus norvegicus. Nature of the assay: Activation of ATP-sensitive potassium channel in Wistar rat pancreatic beta islets assessed as glucose-induced residual insulin secretion at 10 uM relative to control.
Another assay has as its system Aorta. The assay is described as follows: Ratio of IC50 for inhibition of glucose-induced insulin secretion in Wistar rat pancreatic beta islets to ED50 for myorelaxant activity in Wistar rat aortic rings. It counts as functional.
Assay [4] in a line: Activation of ATP-sensitive potassium channel in Wistar rat pancreatic beta islets assessed as inhibition of glucose-induced insulin secretion.

`COc1ccccc1CNC(=O)c1cccs1`: in the assay filed under Rattus norvegicus [1], the Activity is 83.3%. For the same compound, the ED50 in the assay listed under Rattus norvegicus [2] was more than 30 µM.
The matching figures for `COc1ccccc1CNC(=O)NS(=O)(=O)c1ccc(Cl)cc1`: 113% and more than 30 µM.
Turning to `CC1(C)Oc2ccc(C#N)cc2C(N2CCCC2=O)C1O` (configuration not stated) [CROMAKALIM], the figures for the Activity in the assay filed under Rattus norvegicus [1] and in the assay listed under Rattus norvegicus [3] were 77.2% and 94.7%, respectively. For the same compound, the ED50 in the assay listed under Rattus norvegicus [2] came to 0.13 µM. Further, the Ratio in the assay with Aorta is on record as more than 769.
Turning to `CC(N/C(=N\C#N)Nc1ccncc1)C(C)(C)C` (configuration not stated), the Activity in the assay listed under Rattus norvegicus [3] came out at 96%. The ED50 in the assay listed under Rattus norvegicus [2] came to 0.35 µM.
Broadly, the IC50 is the concentration that inhibits the measured activity by half. For `CC1=Nc2ccc(Cl)cc2S(=O)(=O)N1` [DIAZOXIDE], the Activity in the assay filed under Rattus norvegicus [1] is 27.9%; in the assay listed under Rattus norvegicus [3] it was 71.7%. The ED50 in the assay listed under Rattus norvegicus [2] is 23.8 µM. The Ratio with Aorta worked out at 1. The IC50 in assay [4] was 19.7 µM.
As for `COc1ccccc1CNC(=O)c1ccc([N+](=O)[O-])cc1`, in the assay listed under Rattus norvegicus [1], the Activity was determined as 86.6%. In addition, the ED50 in the assay filed under Rattus norvegicus [2] was more than 30 µM.
